Laboratory results taken from article PMC7717682 (Journal of Enzyme Inhibition and Medicinal Chemistry, 2020).
Like-named read-outs stand apart in the source and are kept apart here.

Tests used:
[1] = target: T1, Escherichia coli GUS (EcGUS) (Escherichia coli, UniProt P05804); test: EcGUS inhibition assay; format: biochemical; settings: for percentage inhibition rate of EcGUS: compounds at 100 μM, pNPG as substrate; for inhibition at 100 µM: read-out: percentage inhibition rate of EcGUS
[2] = target: T1, Escherichia coli GUS (EcGUS); test: Inhibition kinetics; format: biochemical; settings: pNPG as substrate; for type of inhibition of EcGUS: Lineweaver-Burk plot
Summary of the method: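 Recombinant EcGUS was expressed in E. coli BL21(DE3) carrying pET28a-EcGUS. The enzyme hydrolysed pNPG, and activity was read as para-nitrophenyl released. Test compound stocks were 10 mM in DMSO. pNPG and inhibitor concentrations were varied. Inhibition type came from where the regression lines intercept on Lineweaver-Burk plots, and Ki was then calculated. Runs were in triplicate, repeated twice, reported as mean ± SD.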

[3] = read-out: IC50 against EcGUS, pNPG 250 µM, PBS pH 7.4, 37 °C, 30 min

T1 sequence (P05804 whole entry): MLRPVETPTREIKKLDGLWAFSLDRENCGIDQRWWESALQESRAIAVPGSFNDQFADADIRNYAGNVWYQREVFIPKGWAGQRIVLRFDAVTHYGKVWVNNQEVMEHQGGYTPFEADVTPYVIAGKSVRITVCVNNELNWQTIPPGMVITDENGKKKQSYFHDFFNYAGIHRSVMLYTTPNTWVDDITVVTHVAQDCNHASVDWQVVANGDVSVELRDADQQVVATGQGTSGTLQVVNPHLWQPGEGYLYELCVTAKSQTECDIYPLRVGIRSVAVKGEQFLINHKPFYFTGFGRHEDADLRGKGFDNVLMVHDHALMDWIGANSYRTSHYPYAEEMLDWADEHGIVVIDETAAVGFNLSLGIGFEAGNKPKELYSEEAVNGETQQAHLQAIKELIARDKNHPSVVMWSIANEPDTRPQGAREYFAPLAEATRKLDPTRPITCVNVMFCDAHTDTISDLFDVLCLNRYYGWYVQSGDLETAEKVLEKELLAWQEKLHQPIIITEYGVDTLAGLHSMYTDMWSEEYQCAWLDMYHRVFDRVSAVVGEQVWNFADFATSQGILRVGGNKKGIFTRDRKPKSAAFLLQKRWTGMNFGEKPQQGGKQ

Row | Molecule | percentage inhibition rate of EcGUS [1] [%] | IC50 [1, 3] [µM] | type of inhibition of EcGUS [2] | Ki ([2]; read-out: Ki (inhibition constant) against EcGUS) [µM] | IC50 [1] [µM] | inhibition at 100 µM [1] [%]
1 | CCOC(=O)/C=C/c1ccc(O)c(O)c1 [CAEE, caffeic acid ethyl ester] | 97.1 ± 0.2 | 7 | competitive | 2.7 | – | –
2 | O=C(O)[C@@H](O)[C@H]1OC(=O)[C@H](O)[C@H]1O [DSL, D-glucaric acid-1,4-lactone, reference compound] | 48.7 ± 1.2 | 67.1 | – | – | – | –
3 | C[C@@H]1O[C@@H](O[C@@H]2[C@@H](O)[C@H](OCCc3ccc(O)c(O)c3)O[C@H](CO)[C@H]2OC(=O)/C=C/c2ccc(O)c(O)c2)[C@H](O)[C@H](O)[C@H]1O [acteoside] | – | – | mixed-type | – | 3.2 | 88 ± 2.2
4 | COc1ccc(CCO[C@@H]2O[C@H](CO[C@@H]3OC[C@H](O)[C@H](O)[C@H]3O)[C@@H](OC(=O)/C=C/c3ccc(O)c(OC)c3)[C@H](O[C@@H]3O[C@@H](C)[C@H](O)[C@@H](O)[C@H]3O)[C@H]2O)cc1O [angoroside C] | – | > 100 | – | – | – | –
5 | C[C@@H]1O[C@@H](OC[C@H]2O[C@@H](OCCc3ccc(O)c(O)c3)[C@H](OC(=O)/C=C/c3ccc(O)c(O)c3)[C@@H](O)[C@@H]2O)[C@H](O)[C@H](O)[C@H]1O [forsythoside H] | – | 22.2 | – | – | – | –
6 | C[C@@H]1O[C@@H](O[C@@H]2[C@@H](O)[C@H](OCCc3ccc(O)c(O)c3)O[C@H](COC(=O)/C=C/c3ccc(O)c(O)c3)[C@H]2O)[C@H](O)[C@H](O)[C@H]1O [isoacteoside] | – | – | mixed-type | – | 8.8 | 77
7 | C[C@@H]1O[C@@H](OC[C@H]2O[C@@H](OCCc3ccc(O)c(O)c3)[C@H](O)[C@@H](OC(=O)/C=C/c3ccc(O)c(O)c3)[C@@H]2O)[C@H](O)[C@H](O)[C@H]1O [isoforsythiaside] | – | 7.6 | mixed-type | – | – | –
8 | COc1ccc(CCO[C@@H]2O[C@H](CO)[C@@H](OC(=O)/C=C/c3ccc(O)c(OC)c3)[C@H](O[C@@H]3O[C@@H](C)[C@H](O)[C@@H](O)[C@H]3O)[C@H]2O)cc1O [martynoside] | – | 14.3 | mixed-type | – | – | –
9 | acetylacteoside | – | – | mixed-type | – | – | –
